Test results reported in ChEMBL document CHEMBL3124767, “Synthesis, biological evaluation and molecular modelling studies of 4-anilinoquinazoline derivatives as protein kinase inhibitors” (Bioorg Med Chem, 2014).

What was measured:
[1] = target: Dual specificity protein kinase CLK1 (Homo sapiens, UniProt P49759); experiment: Inhibition of human recombinant GST-fused CLK1 expressed in Escherichia coli using GRSRSRSRSRSR as substrate
Procedure, shortened: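 GST-tagged human CLK1 made in E. coli. Buffer A (MgCl2, EGTA, DTT, 25 mM Tris-HCl pH 7.5, heparin) with 0.15 mg BSA/mL, RS peptide substrate at 1 µg/assay, 15 µM final ATP. Run 30 min at 30 °C in triplicate. Activity is given as % of the no-inhibitor maximum after blank subtraction. Compounds screened at 10 µM; IC50 from dose-response curves (usually 0.01–10 µM).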

[2] = target: Dual specificity tyrosine-phosphorylation-regulated kinase 1A (Rattus norvegicus, UniProt Q63470); experiment: Inhibition of rat recombinant GST-fused DYRK1A expressed in Escherichia coli using KKISGRLSPIMTEQ as substrate by scintillation counting in presence of [gamma-33P]ATP
[3] = Inhibition of CK1 delta/epsilon in pig brain using RRKHAAIGpSAYSITA as substrate by scintillation counting in presence of [gamma-33P]ATP; set-up: species or system Sus scrofa
[4] = target: Glycogen synthase kinase-3 (Sus scrofa, UniProt B2LUN4+I6LNT8); experiment: Inhibition of GSK3 alpha/beta in pig brain using YRRAAVPPSPSLSRHSSPHQpSEDEEE as substrate by scintillation counting in presence of [gamma-33P]ATP
Procedure, shortened: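 Native GSK-3α/β from porcine brain, run in triplicate in buffer A (10 mM MgCl2, 1 mM EGTA, 1 mM DTT, 25 mM Tris–HCl pH 7.5, 50 µg heparin/mL) with GS-1 peptide substrate and 15 µM [γ-33P]ATP final, 30 min at 30 °C; spotted on P81 phosphocellulose, acid-washed, counted. Single 10 µM screen, then dose–response (usually 0.01–10 µM) for IC50; blank-subtracted, % of uninhibited activity.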

[5] = target: Cyclin-dependent kinase 5/CDK5 activator 1 (Homo sapiens, UniProt Q00535); experiment: inhibition of human recombinant CDK5/p25 using histone H1 as substrate by scintillation counting in presence of [gamma-33P]ATP; type: protein-complex assay
Procedure, shortened: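 Human recombinant CDK5/p25 in buffer A (Tris-HCl pH 7.5, MgCl2, EGTA, DTT, heparin) with 1 mg/mL histone H1 and 15 µM [γ-33P]ATP. Run 30 min at 30 °C in triplicate. P81 filter binding, phosphoric acid washes, scintillation counting. Activity is % of maximal after blank subtraction. Compounds screened at 10 µM; IC50 from dose-response curves.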

Measured: IC50

Dual specificity protein kinase CLK1, sequence (P49759 whole entry, the tested form may be a part): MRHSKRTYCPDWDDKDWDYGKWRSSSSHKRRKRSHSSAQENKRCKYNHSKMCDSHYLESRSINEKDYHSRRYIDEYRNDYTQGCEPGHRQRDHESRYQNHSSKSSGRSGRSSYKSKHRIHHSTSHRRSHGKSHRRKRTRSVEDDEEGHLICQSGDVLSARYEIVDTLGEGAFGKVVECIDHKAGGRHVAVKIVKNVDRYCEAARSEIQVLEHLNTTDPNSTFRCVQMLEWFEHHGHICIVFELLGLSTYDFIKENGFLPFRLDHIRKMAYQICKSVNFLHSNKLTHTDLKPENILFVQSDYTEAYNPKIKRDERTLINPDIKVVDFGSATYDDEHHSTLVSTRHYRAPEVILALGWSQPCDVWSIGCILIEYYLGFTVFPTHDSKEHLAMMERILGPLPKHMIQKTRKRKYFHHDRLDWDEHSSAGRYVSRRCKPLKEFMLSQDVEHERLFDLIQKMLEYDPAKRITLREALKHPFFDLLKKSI
Cyclin-dependent kinase 5/CDK5 activator 1, sequence (Q00535 whole entry): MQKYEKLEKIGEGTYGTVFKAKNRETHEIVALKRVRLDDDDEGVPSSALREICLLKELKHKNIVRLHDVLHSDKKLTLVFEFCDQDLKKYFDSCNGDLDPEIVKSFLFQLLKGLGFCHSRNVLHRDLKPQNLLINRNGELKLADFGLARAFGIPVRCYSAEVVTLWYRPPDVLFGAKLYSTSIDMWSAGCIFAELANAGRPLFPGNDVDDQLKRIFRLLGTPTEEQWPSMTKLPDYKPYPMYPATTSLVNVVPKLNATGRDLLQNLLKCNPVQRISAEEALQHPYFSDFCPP
Cyclin-dependent kinase 5/CDK5 activator 1, sequence (Q15078 whole entry, further chain): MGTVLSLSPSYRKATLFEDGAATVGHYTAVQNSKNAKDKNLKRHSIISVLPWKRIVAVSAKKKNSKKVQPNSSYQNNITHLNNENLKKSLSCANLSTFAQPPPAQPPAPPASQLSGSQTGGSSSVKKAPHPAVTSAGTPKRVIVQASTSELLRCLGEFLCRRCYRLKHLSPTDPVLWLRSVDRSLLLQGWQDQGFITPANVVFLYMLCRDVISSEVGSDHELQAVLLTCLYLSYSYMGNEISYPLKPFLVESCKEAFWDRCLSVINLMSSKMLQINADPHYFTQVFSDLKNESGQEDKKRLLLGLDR

COc1ccc(Nc2ncnc3cc(OC)c(OC)cc23)cc1OC
3 µM: [4]
1.5 µM: [1]
≥ 10 µM: [2]
> 10 µM: [3] | [5]

COc1ccc(Nc2ncnc3cc(OC)c(OC)cc23)cc1
> 10 µM: all assays above

COc1cc2ncnc(Nc3ccc(C(F)(F)F)cc3)c2cc1OC
> 10 µM: all assays above

COc1cc2ncnc(Nc3ccc(OC(F)(F)F)cc3)c2cc1OC
> 10 µM: all assays above

COc1cc2ncnc(Nc3ccc(NC(C)=O)cc3)c2cc1OC
> 10 µM: all assays above

COc1cc2ncnc(Nc3ccc(F)c(Cl)c3)c2cc1OC
7.6 µM: [1]
> 10 µM: all other assays above

COc1cc2ncnc(Nc3ccc(C)c(C)c3)c2cc1OC
> 10 µM: all assays above

COc1cc2ncnc(Nc3ccc(C(C)=O)cc3)c2cc1OC
≥ 10 µM: [1]
> 10 µM: all other assays above

COc1cc2ncnc(Nc3cccc(C(F)(F)F)c3)c2cc1OC
> 10 µM: all assays above

COc1cc2ncnc(Nc3ccccc3)c2cc1OC
≥ 10 µM: [1]
> 10 µM: all other assays above

O=C1Nc2cc(Br)ccc2/C1=C1/Nc2ccccc2/C1=N\O [6BIO]
2.1 µM: [1]
